# A selection: hits, their analogues and other compounds. The true share with any hit is near 2.1%.
# Autophagy HCS: modulators of autophagy. AID 463193. calls only at 10 µM (by protocol). 190,000 tested, 0.98% active. MEF GFP-LC3 puncta imaging; test concentration mostly 10 µM;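 active = percentage of spot-positive cells more than 3 SD above its plate mean, without a fluorescence outlier flag or 80% toxicity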
# PERK inhibitor: human PERK inhibition, primary cell-based screen | CHO PERK-DD fusion, SEAP luminescence translation reporter | inhibition, % at 5.6 µM | 220,000 tested, 0.17% active | AID 1416;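 active = inhibition above the mean inhibition of all tested compounds plus 3 SD, set separately per screening campaign, cut at about 2.9% in these data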;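 also: PERK kinase domain activated by AP20187 dimerizer at 100 nM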
# Target sequence (Q9NZJ5 whole entry, looked up, the tested form may be a part): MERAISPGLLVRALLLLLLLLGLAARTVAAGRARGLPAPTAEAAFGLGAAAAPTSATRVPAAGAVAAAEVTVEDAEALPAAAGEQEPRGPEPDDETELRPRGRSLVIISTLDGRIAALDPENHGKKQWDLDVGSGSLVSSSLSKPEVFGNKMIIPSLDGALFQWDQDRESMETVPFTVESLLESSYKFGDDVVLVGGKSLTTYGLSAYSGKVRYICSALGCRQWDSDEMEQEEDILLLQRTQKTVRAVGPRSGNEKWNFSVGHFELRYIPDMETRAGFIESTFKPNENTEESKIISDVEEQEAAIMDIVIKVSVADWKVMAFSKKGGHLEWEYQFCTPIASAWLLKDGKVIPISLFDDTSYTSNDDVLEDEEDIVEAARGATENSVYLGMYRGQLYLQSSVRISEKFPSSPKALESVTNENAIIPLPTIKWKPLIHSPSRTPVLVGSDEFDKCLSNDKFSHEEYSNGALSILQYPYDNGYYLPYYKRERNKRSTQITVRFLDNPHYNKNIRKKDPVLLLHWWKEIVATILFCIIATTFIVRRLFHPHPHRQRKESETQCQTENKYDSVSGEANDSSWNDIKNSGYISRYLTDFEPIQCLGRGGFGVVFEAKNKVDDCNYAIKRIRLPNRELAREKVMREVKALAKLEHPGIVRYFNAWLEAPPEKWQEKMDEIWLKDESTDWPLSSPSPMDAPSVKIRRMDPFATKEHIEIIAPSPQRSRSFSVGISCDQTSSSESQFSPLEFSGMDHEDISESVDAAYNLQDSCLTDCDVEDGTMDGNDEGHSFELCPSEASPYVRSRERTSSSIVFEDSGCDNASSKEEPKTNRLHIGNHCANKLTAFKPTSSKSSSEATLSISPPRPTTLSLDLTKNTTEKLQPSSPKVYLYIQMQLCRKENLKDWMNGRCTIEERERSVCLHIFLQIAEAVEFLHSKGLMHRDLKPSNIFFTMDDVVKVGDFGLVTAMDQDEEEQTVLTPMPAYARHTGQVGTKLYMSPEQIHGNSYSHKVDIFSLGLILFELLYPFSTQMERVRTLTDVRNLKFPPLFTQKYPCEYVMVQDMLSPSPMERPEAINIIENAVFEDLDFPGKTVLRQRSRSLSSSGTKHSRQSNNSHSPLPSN
# Insulin prom up: MIN6 insulin promoter up-regulation. MIN6 insulin promoter-GFP reporter, high-content imaging; hits give high values. z-score at 5 µM. 190,000 tested, 0.3% active;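 active = z-score above 3 at 5 µM with at least 500 cells counted in the well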
# Insulin prom inh: TRM-6 insulin promoter activity inhibition | TRM-6 cells (human fetal islet line), insulin promoter-eGFP reporter, imaging; reporter expression induced with tamoxifen | inhibition, % at 2 µM | 130,000 tested, 0.9% active | AID 1273;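 active = inhibition above the mean plus 3 SD, with well images judged a real hit on visual review, cut at about 60% in these data, passing the limit was not always enough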
# Dynein transport: dynein cargo transport inhibition; 3617.4 mouse cells, GR-EGFP nuclear translocation imaging; test concentration mostly 20 µM; stimulated with dexamethasone, 1 µM; hits give low values; z-score, hits read low; 220,000 tested, 0.47% active; AID 1381;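 active = plate z-score of nuclear minus cytoplasmic receptor signal below a set negative limit, without overly bright fluorescence or cell loss, cut at about -3.5 in these data, passing the limit was not always enough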;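 also: z-score of nuclear minus cytoplasmic ring GR-EGFP intensity difference per well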
#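 Buffer or medium: tet-free, stripped-serum medium; Also added: dexamethasone, 1.0 µM final; Technique: high-content fluorescence imaging after fixation; Times: 48 h induction, 1 h compound, 30 min dex at 37 °C; Read-out: per-cell GR-EGFP intensity, nucleus versus surrounding cytoplasmic ring, well-averaged.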
# A number is an active result; i = inactive; nt = no result given; + = active, no number.
SMILES,Autophagy HCS,PERK inhibitor,Insulin prom up,Insulin prom inh,Dynein transport
O=C(c1ccccc1)c1cc([N+](=O)[O-])ccc1N1CCOCC1,i,i,i,nt,i
NNC(=O)Cn1c(-c2nonc2N)nc2ccccc21,i,i,i,nt,i
O=C(Nc1ccc2ncccc2c1)c1cc(Cl)ccc1Cl,i,i,i,i,i
C=CCN=C1CCCc2c1[nH]c1ccc(C)cc21,i,i,i,i,i
Cc1ccc(C)c2[nH]c(=O)c(CN(Cc3ccco3)C(=S)NCC3CCCO3)cc12 (stereo not given),i,i,i,i,i
O=C(c1ccc(Cl)cc1)c1cc([N+](=O)[O-])ccc1N1CCOCC1,+,i,i,nt,i
OCCNc1nc(-c2ccccc2)c2cc(Cl)ccc2n1,+,i,nt,i,i
NC(=O)C1CCCN(C(=S)Nc2cccc3ccccc23)C1 (stereo not given),i,i,i,nt,i
NS(=O)(=O)c1ccc(CCNC(=O)COC(=O)C2CCCN2C(=O)c2cccs2)cc1 (stereo not given),i,3.3,i,nt,i
COc1c(O)ccc(C2NC(=O)NC(C)=C2C(=O)Nc2ccccc2C)c1[N+](=O)[O-] (stereo not given),i,i,nt,nt,i
Cc1ccc(CSc2nnc3c(n2)OC2(Nc4ccccc4-3)C(=O)Nc3ccc(F)cc32)cc1 (stereo not given),i,i,i,nt,i
O=C(COc1ccccc1[N+](=O)[O-])NCCC1=CCCCC1,i,i,i,i,i
CCC(=O)N/C(N)=N/c1nc(C)c2cc(OC)ccc2n1,i,i,i,80,i
O=c1c2oc3ccccc3c2ncn1Cc1ccc(F)cc1,i,i,i,i,i
CC1(C)CC(=O)C(CC2=C(O)CC(C)(C)CC2=O)=C(O)C1,+,i,i,i,i
O=C(O)c1ccc2c(=O)n(-c3ccccc3F)c(=S)[nH]c2c1,i,i,nt,i,i
CCC(OC(=O)c1nsc(Cl)c1Cl)C(=O)NC(C)(C)C (stereo not given),i,i,i,nt,i
CC(=O)N1CCN(c2ccc(NC(=O)C(C)Oc3ccc(Cl)cc3Cl)cc2)CC1 (stereo not given),i,i,i,i,i
COc1ccc(Cn2c(=O)[nH]c3cc(C(=O)NC4CCCC4)ccc3c2=O)cc1,+,i,nt,nt,i
O=C(CSc1nnc(COc2ccccc2)n1Cc1ccco1)c1ccc(F)cc1,+,i,i,i,i
CC1CCCN(C(=O)CSc2nnc(-c3cccnc3)n2C2CCCCC2)C1 (stereo not given),i,i,i,i,i
COc1ccc(-n2c(SCCC(=O)O)nnc2-c2ccncc2)cc1,i,i,i,81,i
COc1ccc(C2CC(=O)C=C(NNS(=O)(=O)c3ccc(C)cc3)C2)cc1 (stereo not given),i,i,i,nt,i
CC1(C)C2CCC1(CS(=O)(=O)N1CCC(C(=O)O)CC1)C(=O)C2 (stereo not given),nt,i,i,nt,i
CC1(C)CC(Cc2nc(=S)[nH][nH]2)C(=O)O1 (stereo not given),i,i,i,i,i
SMILES,Autophagy HCS,PERK inhibitor,Insulin prom up,Insulin prom inh,Dynein transport
CCOc1ccccc1CNC(=O)c1cn(C)c(=O)c2c1c1ccccc1n2C,i,i,nt,i,i
CSC(=NNC(=O)c1ccc(O)cc1)SC,i,i,i,i,i
O=C(Nc1ccccc1)c1nn(-c2ccccc2)c(=O)cc1C(F)(F)F,+,i,i,i,i
COc1ccc(-c2csc(/C(C#N)=C/Nc3cc4oc5ccccc5c4cc3OC)n2)cc1,+,i,nt,i,i
COC(=O)c1c(-c2ccc(OC)c(OC)c2)csc1N,i,i,i,80,i
COc1cc(Cn2c(-c3nonc3N)nc3ccccc32)ccc1C,+,i,i,i,i
Cn1c(=O)c2c(-c3ccncc3)c3c(nc2n(C)c1=O)-c1ccccc1C3=O,i,i,nt,i,i
CC(=O)c1ccc(S(=O)(=O)N2CCN(C(C)=O)CC2)cc1,i,i,i,nt,i
OC(COc1ccc(CNCCc2ccc(C(F)(F)F)cc2)cc1)CN1CCCCC1 (stereo not given),+,i,nt,nt,i
CC(=O)NCCCc1nc2ccccc2n1Cc1c(F)cccc1Cl,nt,i,i,nt,i
Cc1ccc(CN2CCN(/N=C\C=C\c3ccccc3)CC2)cc1,i,i,i,nt,i
C/C(=N\NC(=O)OC(C)(C)C)c1cccc([N+](=O)[O-])c1,i,i,i,nt,i
CCC(C)(C(=O)NC1CCCC1)N(C(=O)CNC(=O)c1ccccc1)c1c(C)n(C)n(-c2ccccc2)c1=O (stereo not given),i,i,i,i,i
O=C(c1ccc([N+](=O)[O-])cc1)N(Cc1ccc(Cl)cc1)N1C(=O)CCCC1=O,+,i,i,i,i
C/C(CC(=O)Nc1c(C)cc(C)cc1C)=N\NC(=O)c1cnccn1,i,i,nt,i,i
C=CCc1cccc(CNc2c(C)n(C)n(-c3ccccc3)c2=O)c1O,i,i,i,76,i
N#CCOc1nc(N2CCOCC2)nc(N2CCOCC2)n1,i,i,i,i,i
Cc1ccccc1CO/N=C/c1[nH]ncc1Br,nt,3.5,i,nt,i
O=C(/C=C/c1ccco1)NC(=S)Nc1ccccc1N1CCCC1,i,i,3.1,i,i
CC1(C)CC(=O)C2=C(C1)N=c1s/c(=C/c3ccc(F)c(F)c3)c(=O)n1C2c1ccc(F)cc1 (stereo not given),+,i,i,nt,i
COc1ccc(-c2oc3ncnc(NCCN4CCOCC4)c3c2-c2ccc(OC)cc2)cc1,+,i,i,nt,i
C[N+]12CCCCC1C(COC(=O)c1ccc3c(c1)OCO3)CCC2 (stereo not given),i,i,i,75,i
O=C1C2C3c4ccccc4C(c4ccccc43)C2C(=O)N1c1ccncc1 (stereo not given),+,i,i,nt,i
O=S(=O)(c1ccc(Cl)cc1)n1c(Cc2ccccc2)nc2ccccc21,i,i,i,i,i
CCOC(=O)/C=c1\s/c(=C\c2ccc3cc(OC)ccc3c2)c(=O)n1CC(=O)NCc1ccc2c(c1)OCO2,+,i,i,i,i
SMILES,Autophagy HCS,PERK inhibitor,Insulin prom up,Insulin prom inh,Dynein transport
CCOC(=O)CSc1cccc2cccnc12,+,i,i,i,i
CCn1nc(C)c(NC(=O)Nc2cccc(Cl)c2Cl)c1C,i,i,i,nt,i
CCCCCCOc1ccc(/C=c2\s/c(=C(/C#N)C(=O)NCc3ccco3)n(-c3ccccc3)c2=O)cc1,+,i,i,i,i
CCCn1nnnc1SCC(=O)N1CCOCC1,i,i,i,83,i
O=C(c1ccc(Br)cc1)c1cc([N+](=O)[O-])ccc1N1CCOCC1,+,i,i,nt,i
Clc1ccc(CON/C=N/c2ncnc3sccc23)c(Cl)c1,i,i,i,i,i
S=C(NCC1CCCO1)NC1CCCC1 (stereo not given),i,i,i,nt,i
CCN1C(=O)C(CC(=O)N2CCN(C(c3ccccc3)c3ccccc3)CC2)N(CC)C1=O (stereo not given),+,i,i,i,i
Cn1ncc2c1ncn1nc(CCc3ccccc3)nc21,i,i,3.6,nt,i
Cc1ccc(C(=O)CSc2nnc(C)s2)cc1,i,i,i,i,i
N#Cc1c(-c2ccccc2F)cc(C2CC2)nc1SCC(=O)c1cccs1,+,i,i,nt,i
Nc1cccc2c1C(=O)N(C(=O)c1cccc(S(=O)(=O)N3CCCC3)c1)C2=O,i,i,3.15,i,i
